Key:
1A9 = experiment: Antiproliferative activity against human 1A9 cells after 4 days by SRB assay; type: functional, cell-based; settings: 1A9, 96 h
Summary of the method: (§1)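 Compounds were tested as HCl salts and dosed from DMSO. Cells were 1A9 ovarian and MCF-7 breast cancer lines. IC50 is the mean of two independent determinations.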

MCF7 = experiment: Antiproliferative activity against human MCF7 cells after 4 days by SRB assay; type: functional, cell-based; settings: MCF7, 96 h; summary of the method: as §1
[1] = Inhibition of tubulin polymerization
[2] = Anticancer activity against human KBV1 cells expressing P-gp; type: functional, cell-based; settings: KB-V1

Structure (SMILES)	IC50 (1A9) [nM]	IC50 (MCF7) [nM]	IC50 [1] [nM]	IC50 [2] [nM]
CC[C@H](C)[C@H](NC(=O)[C@@H](C)N(C)C)C(=O)N[C@H](CC(=O)c1nc(C(=O)N[C@@H](Cc2ccccc2)CC(C)(C)C(=O)O)cs1)C(C)C	14200	12200	8500	
CC[C@H](C)[C@H](NC(=O)[C@@H](C)N(C)C)C(=O)N[C@H](CC(=O)c1nc(C(=O)N[C@@H](Cc2ccccc2)C[C@H](C)C(=O)O)cs1)C(C)C	> 50000		3600	
CC[C@H](C)[C@H](NC(=O)[C@H]1CCCCN1C)C(=O)N[C@H](C[C@H](O)c1nc(C(=O)N[C@@H](Cc2ccccc2)C[C@H](C)C(=O)O)cs1)C(C)C	5100	8100	1300	
CC[C@H](C)[C@H](NC(=O)[C@@H](C)N(C)C)C(=O)NC(CC(=O)c1nc(C(=O)N[C@H](CCC(=O)O)Cc2ccccc2)cs1)C(C)C (single isomer, unassigned)	300	170	12500	
CN[C@H](C(=O)N[C@H](C(=O)N(C)[C@H](/C=C(\C)C(=O)O)C(C)C)C(C)(C)C)C(C)(C)c1ccccc1 [TALTOBULIN]	0.2	0.15	700	
CC[C@H](C)[C@H](NC(=O)[C@H]1CCCCN1C)C(=O)N(COC(=O)CC(C)C)[C@H](C[C@@H](OC(C)=O)c1nc(C(=O)N[C@@H](Cc2ccccc2)C[C@H](C)C(=O)O)cs1)C(C)C [TUBULYSIN D]				0.31
CC[C@H](C)[C@H](NC(=O)[C@H]1CCCCN1C)C(=O)N[C@H](C[C@@H](OC(C)=O)c1nc(C(=O)N[C@@H](Cc2ccccc2)C[C@H](C)C(=O)O)cs1)C(C)C [TUBULYSIN U]	0.65	0.4	1900	
CC[C@H](C)[C@H](NC(=O)[C@H]1CCCCN1C)C(=O)N[C@H](C[C@@H](O)c1nc(C(=O)N[C@@H](Cc2ccccc2)C[C@H](C)C(=O)O)cs1)C(C)C [TUBULYSIN V]	120	240	1100	

From ChEMBL document CHEMBL1139371, “Total synthesis and biological evaluation of tubulysin U, tubulysin V, and their analogues” (J Med Chem, 2009)
